# Experimental data taken from ChEMBL document CHEMBL4715796, “Discovery of Chromane Containing Hepatitis C Virus (HCV) NS5A Inhibitors with Improved Potency against Resistance-Associated Variants” (J Med Chem, 2016).
# Where a chain is given by its changes, count along the chain named.
# How the values were obtained:
# [1] = tested on: Hepatitis C virus subtype 1a; assay: Selectivity ratio of EC90 for inhibition of NS5A Q30D mutant in Hepatitis C virus subtype 1a to EC90 for Selectivity ratio of EC90 for inhibition of NS5A in Hepatitis C virus subtype 1a
# In short: (§1)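 Fold shift is calculated against the GT1a EC90. The variant EC90 comes from a transient replicon assay: the NS5A variant is introduced into a GT1a-H77 or GT1b-Con1 replicon and electroporated into Huh7-derived cells. The read-out is reduced luciferase signal. EC90s are means of at least two experiments.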
# [2] = Selectivity ratio of EC90 for inhibition of NS3 D168Y mutant in Hepatitis C virus subtype 1b to EC90 for Selectivity ratio of EC90 for inhibition of NS5A in Hepatitis C virus subtype 1a
# Huh-7 [3] = assay: Inhibition of NS5A in Hepatitis C virus subtype 2b infected in human HuH7 cells assessed as reduction in viral replication by luciferase reporter gene assay; assay type: cell-based
# In short: (§2)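 Transient replicon assay with GT1a-H77, GT1b-Con1 or chimeric replicons, electroporated into a Huh7-derived cell line. Percent inhibition of replication, read as a drop in luciferase signal, was calculated at each concentration to give EC90. Values are means of at least two experiments.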
# Huh-7 [4] = assay: Inhibition of NS5A in Hepatitis C virus subtype 3a infected in human HuH7 cells assessed as reduction in viral replication by luciferase reporter gene assay; assay type: cell-based; in short: as §2
# Huh-7 [5] = assay: Inhibition of NS5A in Hepatitis C virus subtype 4a infected in human HuH7 cells assessed as reduction in viral replication by luciferase reporter gene assay; assay type: cell-based; in short: as §2
# [6] = tested on: T1, Nonstructural protein 5A (Hepatitis C virus), Q5L478 [Y93H]; assay: Inhibition of NS5A Y93H mutant in Hepatitis C virus subtype 1b
# T1 sequence (whole entry): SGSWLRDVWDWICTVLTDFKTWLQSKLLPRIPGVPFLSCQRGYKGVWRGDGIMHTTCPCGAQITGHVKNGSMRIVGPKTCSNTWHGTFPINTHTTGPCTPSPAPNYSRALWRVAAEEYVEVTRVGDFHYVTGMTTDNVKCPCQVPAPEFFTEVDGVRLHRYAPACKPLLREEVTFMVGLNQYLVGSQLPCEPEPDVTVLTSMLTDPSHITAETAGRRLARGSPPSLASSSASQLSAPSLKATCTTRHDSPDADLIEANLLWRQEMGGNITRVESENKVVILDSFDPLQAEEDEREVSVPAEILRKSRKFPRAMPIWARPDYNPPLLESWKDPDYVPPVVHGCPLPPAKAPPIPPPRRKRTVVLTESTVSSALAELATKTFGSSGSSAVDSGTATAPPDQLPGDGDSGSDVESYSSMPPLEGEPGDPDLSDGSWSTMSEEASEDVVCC
# In short: (§3)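 NS5A resistance variants engineered into GT1a-H77 or GT1b-Con1 replicons. Each variant replicon is transfected transiently by electroporation into a Huh7-derived cell line. Percent inhibition is taken from the drop in luciferase signal at each compound concentration, and EC90 is calculated from these. Values are means of at least two experiments.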
# [7] = Selectivity ratio of EC90 for inhibition of NS5A Y93H mutant in Hepatitis C virus subtype 1a infected in human HuH7 cells assessed as reduction in viral to EC90 for inhibition of NS5A in Hepatitis C virus subtype 1a; assay type: cell-based; in short: as §1
# [8] = Selectivity ratio of EC90 for inhibition of NS5A in Hepatitis C virus subtype 2b infected in human HuH7 cells assessed as reduction in viral to EC90 for inhibition of NS5A in Hepatitis C virus subtype 1a; assay type: cell-based
# [9] = Selectivity ratio of EC90 for inhibition of NS5A in Hepatitis C virus subtype 1b infected in human HuH7 cells assessed as reduction in viral to EC90 for inhibition of NS5A in Hepatitis C virus subtype 1a; assay type: cell-based
# In short: (§4)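 Fold shift calculated against the GT1a EC90, using EC90 values from the luciferase replicon assay in Huh7-derived cells.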
# [10] = tested on: Hepatitis C virus subtype 1a; assay: Selectivity ratio of EC90 for inhibition of NS5A Q30R mutant in Hepatitis C virus subtype 1a to EC90 for Selectivity ratio of EC90 for inhibition of NS5A in Hepatitis C virus subtype 1a; in short: as §1
# [11] = tested on: Nonstructural protein 5A (Hepatitis C virus), Q5L478 [UNDEFINED MUTATION]; assay: Inhibition of NS5A Q30R mutant in Hepatitis C virus subtype 1a; in short: as §3
# [12] = Selectivity ratio of EC90 for inhibition of NS5A in Hepatitis C virus subtype 4a infected in human HuH7 cells assessed as reduction in viral to EC90 for inhibition of NS5A in Hepatitis C virus subtype 1a; assay type: cell-based; in short: as §4
# [13] = Selectivity ratio of EC90 for inhibition of NS5A Y93H mutant in Hepatitis C virus subtype 1b to EC90 for Selectivity ratio of EC90 for inhibition of NS5A in Hepatitis C virus subtype 1a; in short: as §1
# [14] = Selectivity ratio of EC90 for inhibition of NS5A L31V mutant in Hepatitis C virus subtype 1b to EC90 for Selectivity ratio of EC90 for inhibition of NS5A in Hepatitis C virus subtype 1a; in short: as §1
# [15] = tested on: Hepatitis C virus subtype 1a; assay: Selectivity ratio of EC90 for inhibition of NS5A Y93N mutant in Hepatitis C virus subtype 1a to EC90 for Selectivity ratio of EC90 for inhibition of NS5A in Hepatitis C virus subtype 1a; in short: as §1
# [16] = Selectivity ratio of EC90 for inhibition of NS5A L31V mutant in Hepatitis C virus subtype 1a infected in human HuH7 cells assessed as reduction in viral to EC90 for inhibition of NS5A in Hepatitis C virus subtype 1a; assay type: cell-based; in short: as §1
# [17] = tested on: Hepatitis C virus subtype 1a; assay: Inhibition of NS5A Q30D mutant in Hepatitis C virus subtype 1a; in short: as §3
# [18] = tested on: T2, Nonstructural protein 5A (Hepatitis C virus), Q5L478 [Y93N]; assay: Inhibition of NS5A Y93N mutant in Hepatitis C virus subtype 1a; in short: as §3
# T2 sequence (whole entry): T1 sequence (whole entry) with H93N
# [19] = tested on: Hepatitis C virus subtype 1a; assay: Selectivity ratio of EC90 for inhibition of NS5A R155K mutant in Hepatitis C virus subtype 1a to EC90 for Selectivity ratio of EC90 for inhibition of NS5A in Hepatitis C virus subtype 1a
# [20] = tested on: Hepatitis C virus subtype 1a; assay: Inhibition of NS3 R155K/V36M mutant in Hepatitis C virus subtype 1a
# Huh-7 [21] = assay: Inhibition of NS5A in Hepatitis C virus subtype 1a infected in human HuH7 cells assessed as reduction in viral replication by luciferase reporter gene assay; assay type: cell-based; in short: as §2
# [22] = Selectivity ratio of EC90 for inhibition of NS5A in Hepatitis C virus subtype 3a infected in human HuH7 cells assessed as reduction in viral to EC90 for inhibition of NS5A in Hepatitis C virus subtype 1a; assay type: cell-based
# [23] = tested on: Nonstructural protein 5A (Hepatitis C virus), Q5L478 [UNDEFINED MUTATION]; assay: Inhibition of NS5A L31V mutant in Hepatitis C virus subtype 1a infected in human HuH7 cells assessed as reduction in viral replication by luciferase reporter gene assay; assay type: cell-based; conditions: Huh-7; in short: as §3
# [24] = tested on: Hepatitis C virus subtype 1b; assay: Inhibition of NS3 D168Y mutant in Hepatitis C virus subtype 1b
# [25] = tested on: Hepatitis C virus subtype 1a; assay: Inhibition of NS3 R155K mutant in Hepatitis C virus subtype 1a
# Huh-7 [26] = assay: Inhibition of NS5A in Hepatitis C virus subtype 1b infected in human HuH7 cells assessed as reduction in viral replication by luciferase reporter gene assay; assay type: cell-based; in short: as §2
# [27] = tested on: Nonstructural protein 5A (Hepatitis C virus), Q5L478 [UNDEFINED MUTATION]; assay: Inhibition of NS5A L31V mutant in Hepatitis C virus subtype 1b; in short: as §3
# [28] = tested on: Hepatitis C virus subtype 1a; assay: Selectivity ratio of EC90 for inhibition of NS5A R155K V36 mutant in Hepatitis C virus subtype 1a to EC90 for Selectivity ratio of EC90 for inhibition of NS5A in Hepatitis C virus subtype 1a
structure (smiles),measurement,setting,value
COC(=O)N[C@H](C(=O)N1CCC[C@H]1c1ncc(-c2cc(F)c3c(c2)OC(c2ccc4c(c2)OCCC4)n2c-3cc3cc(-c4cnc([C@@H]5CCCN5C(=O)[C@@H](NC(=O)OC)C(C)C)[nH]4)ccc32)[nH]1)C(C)C (stereo partly drawn),Selectivity ratio,[1],300
same,Selectivity ratio,[2],1
same,EC90,Huh-7 [3],300 pM
same,EC90,Huh-7 [4],10 pM
same,EC90,Huh-7 [5],2 pM
same,EC90,[6],70 pM
same,Selectivity ratio,[7],167
same,Selectivity ratio,[8],100
same,Selectivity ratio,[9],1
same,Selectivity ratio,[10],7
same,EC90,[11],20 pM
same,Selectivity ratio,[12],1
same,Selectivity ratio,[13],23
same,Selectivity ratio,[14],2
same,Selectivity ratio,[15],67
same,Selectivity ratio,[16],7
same,EC90,[17],900 pM
same,EC90,[18],200 pM
same,Selectivity ratio,[19],1
same,EC90,[20],1 pM
same,EC90,Huh-7 [21],3 pM
same,Selectivity ratio,[22],3
same,EC90,[23],20 pM
same,EC90,[24],2 pM
same,EC90,[25],0.1 pM
same,EC90,Huh-7 [26],3 pM
same,EC90,[27],5 pM
same,Selectivity ratio,[28],1
